Source: ChEMBL document CHEMBL1143873, “Synthesis and biological evaluation of 2-alkylaminoethyl-1,1-bisphosphonic acids against Trypanosoma cruzi and Toxoplasma gondii targeting farnesyl diphosphate synthase” (Bioorg Med Chem, 2008)

How the values were obtained:
Trypanosoma cruzi [1] = assay: Growth inhibition of Trypanosoma cruzi amastigotes in rat L6E9 cells; type: functional, organism-based
Toxoplasma gondii = assay: Growth inhibition of Toxoplasma gondii tachyzoites in HFF cells; type: functional, organism-based
[2] = biological target: T1, Farnesyl diphosphate synthase (Trypanosoma cruzi, UniProt Q8WS26); assay: Inhibition of Trypanosoma cruzi FPPS
T1 sequence (Q8WS26 whole entry): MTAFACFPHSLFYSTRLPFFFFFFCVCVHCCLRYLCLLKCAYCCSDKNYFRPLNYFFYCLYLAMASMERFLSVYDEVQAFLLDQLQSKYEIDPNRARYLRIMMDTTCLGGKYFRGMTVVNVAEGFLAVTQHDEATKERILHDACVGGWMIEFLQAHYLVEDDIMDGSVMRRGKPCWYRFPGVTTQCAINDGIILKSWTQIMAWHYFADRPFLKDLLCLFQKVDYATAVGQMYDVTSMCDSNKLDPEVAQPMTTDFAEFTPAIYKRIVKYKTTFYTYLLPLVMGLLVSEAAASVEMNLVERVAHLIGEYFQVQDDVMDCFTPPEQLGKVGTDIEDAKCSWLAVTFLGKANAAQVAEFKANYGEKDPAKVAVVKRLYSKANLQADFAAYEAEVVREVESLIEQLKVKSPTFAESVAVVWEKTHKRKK
Method in brief: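 Recombinant TcFPPS (10–20 ng) started into prewarmed buffer of 10 mM Hepes pH 7.4, 5 mM MgCl2, 2 mM DTT, 100 μM [4-14C]IPP, 100 μM DMAPP; 30 min at 37 °C; quenched with HCl, then alkalinised; hexane-extracted product counted by scintillation.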

[3] = biological target: T2, Farnesyl diphosphate synthase (Toxoplasma gondii, UniProt Q197X6); assay: Inhibition of Toxoplasma gondii FPPS
T2 sequence (Q197X6 whole entry): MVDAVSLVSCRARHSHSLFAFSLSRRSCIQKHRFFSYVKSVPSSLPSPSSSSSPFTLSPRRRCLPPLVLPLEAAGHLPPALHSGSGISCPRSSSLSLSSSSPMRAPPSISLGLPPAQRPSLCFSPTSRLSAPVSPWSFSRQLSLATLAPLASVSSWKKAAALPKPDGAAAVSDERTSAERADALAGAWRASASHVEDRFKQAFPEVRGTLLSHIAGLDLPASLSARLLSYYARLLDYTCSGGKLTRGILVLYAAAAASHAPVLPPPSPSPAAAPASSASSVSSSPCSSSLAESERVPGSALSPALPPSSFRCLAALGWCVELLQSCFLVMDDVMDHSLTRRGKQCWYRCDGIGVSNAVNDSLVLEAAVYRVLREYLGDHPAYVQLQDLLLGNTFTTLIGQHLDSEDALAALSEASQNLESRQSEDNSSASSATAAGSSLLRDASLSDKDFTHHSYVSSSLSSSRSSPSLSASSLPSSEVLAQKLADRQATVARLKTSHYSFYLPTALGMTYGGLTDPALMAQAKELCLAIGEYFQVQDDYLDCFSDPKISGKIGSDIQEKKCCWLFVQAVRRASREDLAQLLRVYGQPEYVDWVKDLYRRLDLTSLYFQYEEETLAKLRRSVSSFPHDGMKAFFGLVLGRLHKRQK
Method in brief: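 Recombinant TgFPPS (10–20 ng) started into prewarmed buffer of 10 mM Hepes pH 7.4, 1 mM MgCl2, 2 mM DTT, 100 μM [4-14C]IPP, 100 μM DMAPP; 30 min at 37 °C; quenched with HCl, then alkalinised; hexane-extracted product counted by scintillation.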

Trypanosoma cruzi [4] = assay: Growth inhibition of Trypanosoma cruzi amastigotes in rat L6E9 cells at 10 uM; type: functional; conditions: read-out: GI

Row | IC50 (Trypanosoma cruzi [1]) | IC50 [2] | Compound | IC50 (Toxoplasma gondii) | IC50 [3] | inhibition of growth at 10 µM (Trypanosoma cruzi [4])
1 | 14 µM | 0.76 µM | O=P(O)(O)C(CNN1CCCC1)P(=O)(O)O | 13.3 µM | 0.361 µM | 
2 | > 50 µM | 0.515 µM | CC(C)CNCC(P(=O)(O)O)P(=O)(O)O | 74.5 µM | 0.181 µM | 
3 | 4.8 µM | 2.28 µM | CCCCNCC(P(=O)(O)O)P(=O)(O)O | 48.7 µM | 0.206 µM | 
4 |  | 0.013 µM | O=P(O)(O)C(CNC1CCCCC1)P(=O)(O)O | 57.3 µM | 0.337 µM | 36.3%
5 | 6.1 µM | 0.287 µM | O=P(O)(O)C(CNN1CCCCC1)P(=O)(O)O | 70.6 µM | 0.165 µM | 
6 | 18 µM |  | CCCCCCC(O)(P(=O)(O)O)P(=O)(O)O |  |  | 
7 | 10 µM | 0.42 µM | CC(C)CCNCC(P(=O)(O)O)P(=O)(O)O | 36.9 µM | 0.275 µM | 
8 | > 50 µM | 0.944 µM | CCC(C)NCC(P(=O)(O)O)P(=O)(O)O (stereo not drawn) | > 100 µM | 0.112 µM | 
9 | 0.54 µM | 1.84 µM | CCCCCNCC(P(=O)(O)O)P(=O)(O)O | > 50 µM | 0.08 µM | 
10 | 10 µM | 1.21 µM | CC(C)(C)NCC(P(=O)(O)O)P(=O)(O)O | 42.8 µM | 0.286 µM | 

Row | Compound | IC50 (Trypanosoma cruzi [1]) | IC50 [2] | IC50 (Toxoplasma gondii) | IC50 [3] | inhibition of growth at 10 µM (Trypanosoma cruzi [4])
11 | CCCCCCNCC(P(=O)(O)O)P(=O)(O)O | 0.84 µM | 0.49 µM | 9.37 µM | 0.137 µM | 
12 | CC(C)NCC(P(=O)(O)O)P(=O)(O)O | > 50 µM | 1.4 µM | 69.8 µM | 0.253 µM | 
13 | N#CSCCOc1ccc(Oc2ccccc2)cc1 | 12 µM |  |  |  | 
14 | CCCNCC(P(=O)(O)O)P(=O)(O)O | > 50 µM | 0.038 µM | 6.33 µM | 0.298 µM | 
15 | CCCCCCCNCC(P(=O)(O)O)P(=O)(O)O | 10 µM | 0.058 µM | > 50 µM | 0.095 µM | 
16 | CCCCCCCCNCC(P(=O)(O)O)P(=O)(O)O | 4.1 µM | 1.01 µM | 2.6 µM | 0.087 µM | 
